In test [1] the test system is Rattus norvegicus. The experiment in a line: Antidiabetic activity in ZDF rat assessed as body weight gain at 100 mg/kg, po QD for 40 days relative to pioglitazone. In kind it is functional. In short, it runs like this: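 Male ZDF rats, starting at about 6 weeks old, were dosed orally once daily for 40 days in 1.5% CMC/0.2% Tween 20 suspension, n = 8/group. Body weight was followed over the study. Gain was calculated per animal from day 0 to day 40 and compared with vehicle and pioglitazone (3 mg/kg) groups. Data are mean ± SEM.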

Test [2] relates to Rattus norvegicus. The experiment in a line: Antidiabetic activity in ZDF rat assessed as adiponectin level at 1 mg/kg, po QD for 40 days (reference value: 11.9+/-1.5 ug/ml). In kind it is functional.

For `CCc1nc2c(C)cc(CC(C)C)nc2n1[C@H]1CCc2cc(-c3ccccc3-c3nnn[nH]3)ccc21`, the Activity is 51% in the test on Rattus norvegicus [1] and 10.2 µg/mL in the test on Rattus norvegicus [2].
